Measured values from ChEMBL document CHEMBL4699636, “Novel 2,7-Diazaspiro[4,4]nonane Derivatives to Inhibit Mouse and Human Osteoclast Activities and Prevent Bone Loss in Ovariectomized Mice without Affecting Bone Formation” (J Med Chem, 2020).
Active and inactive are the calls of the source. The rule behind the calls is not given here.

Legend:
Mus musculus [1] = experiment: Antiosteoporotic activity in C57BL6/J mouse model of OVX-induced bone loss assessed as cortical thickness level in tibial diaphysis at 20 mg/kg, ip BID for 4 weeks by microCT analysis (179.27 +/- 7.57 um); type: functional
Mus musculus [2] = experiment: Antiosteoporotic activity in C57BL6/J mouse model of OVX-induced bone loss assessed as structure model index level in tibial metaphysis at 20 mg/kg, ip QD for 4 weeks by microCT analysis (1.92 +/- 0.19); type: functional; conditions: dose […]
Mus musculus [3] = experiment: Antiosteoporotic activity in C57BL6/J mouse model of OVX-induced bone loss assessed as trabecular bone volume per tissue volume level in tibial metaphysis at 20 mg/kg, ip BID for 4 weeks by microCT analysis (17.49 +/- 2.91 %); type: functional
[4] = Toxicity in C57BL6/J mouse model of OVX-induced bone loss assessed as effect on bone formation by measuring osteocalcin level at 20 mg/kg, ip BID for 4 weeks […]; type: organism-based; conditions: in vivo, 672 h
[5] = Toxicity in C57BL6/J mouse model of OVX-induced bone loss assessed as effect on bone formation by measuring bone formation rate per trabecular bone surface level in femoral metaphysis at 20 mg/kg, ip BID for 4 weeks by histomorphometry ([…]); type: organism-based; conditions: in vivo, 672 h
Osteoclast = experiment: Inhibition of resorption activity of mouse peripheral blood cell-derived osteoclasts at 5-10 uM incubated for 48 hrs by Kossa-staining based assay; type: functional, tissue-based; conditions: dose microM 5-10, time 48.0 hrs, in the assay text read “bone marrow-derived” for “peripheral blood cell-derived”
Outline: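 Osteoclasts from C57BL/6J mouse bone marrow, M-CSF then M-CSF 30 ng/mL plus RANKL 100 ng/mL. Day-3 cells reseeded on calcium phosphate-coated wells, compound added next day in 0.5% DMSO for 48 h, 8 wells per condition. 4 wells TRAP-stained for osteoclast counts, 4 von Kossa-stained for resorbed area. Activity expressed as resorption normalized to osteoclast number.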

[6] = Toxicity in C57BL6/J mouse model of OVX-induced bone loss assessed as effect on bone formation by measuring osteoblast surface per trabecular bone surface level in femoral metaphysis at 20 mg/kg, ip QD for 4 weeks by histomorphometry (5.03 +/ 2.92 %); type: organism-based; conditions: in vivo, 672 h
Outline: (§1)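 OVX mice, 12 weeks old, ip 20 mg/kg q.d. or b.i.d. for 4 weeks in CMC/Tween 80 vehicle. Distal right femur taken day 28. Static trabecular parameters measured on one 4-µm Masson-Goldner trichrome section, ROI 0.75 mm². n=10 per group, 9 in OVX+vehicle.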

[7] = Toxicity in C57BL6/J mouse model of OVX-induced bone loss assessed as effect on bone formation by measuring number of osteoblasts per bone surface level in femoral metaphysis at 20 mg/kg, ip BID for 4 weeks by histomorphometry (4.55 +/ 2.53 /mm); type: organism-based; conditions: in vivo, 672 h; outline: as §1
Mus musculus [8] = experiment: Antiosteoporotic activity in C57BL6/J mouse model of OVX-induced bone loss assessed as degree of anisotropy (range 0-1) level in tibial metaphysis at 20 mg/kg, ip BID for 4 weeks by microCT analysis (0.53 +/- 0.07); type: functional
[9] = Toxicity in C57BL6/J mouse model of OVX-induced bone loss assessed as effect on bone formation by measuring number of osteoblasts per bone surface level in femoral metaphysis at 20 mg/kg, ip QD for 4 weeks by histomorphometry (4.55 +/ 2.53 /mm); type: organism-based; conditions: in vivo, 672 h; outline: as §1
[10] = Toxicity in C57BL6/J mouse model of OVX-induced bone loss assessed as effect on bone formation by measuring mineralizing surface per trabecular bone surface level in femoral metaphysis at 20 mg/kg, ip QD for 4 weeks by histomorphometry (27.90 +/ 8.22 %); type: organism-based; conditions: in vivo, 672 h
[11] = Toxicity in C57BL6/J mouse model of OVX-induced bone loss assessed as effect on body weight at 20 mg/kg, IP BID for 4 weeks; type: organism-based; conditions: in vivo, 672 h
Outline: (§2)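 Body weight tracked in 12-week-old OVX C57BL6/J mice during 4 weeks of ip 20 mg/kg q.d. or b.i.d. dosing in 0.485% carboxymethylcellulose/3% Tween 80, 10 mL/kg.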

[12] = Toxicity in C57BL6/J mouse model of OVX-induced bone loss assessed as effect on body weight at 20 mg/kg, IP QD for 4 weeks; type: organism-based; conditions: in vivo, 672 h; outline: as §2
[13] = test system: Osteoclast (Homo sapiens); experiment: Toxicity in human peripheral blood cell-derived osteoclasts assessed as reduction in osteoclasts number up to 20 uM incubated for 48 hrs by TRAP-staining based assay
Mus musculus [14] = experiment: Antiosteoporotic activity in C57BL6/J mouse model of OVX-induced bone loss assessed as serum CTX-1 level […] at 20 mg/kg, ip BID for 4 weeks (165.38 +/- 54.93 %); type: functional
Mus musculus [15] = experiment: Antiosteoporotic activity in C57BL6/J mouse model of OVX-induced bone loss assessed as trabecular separation level in femoral metaphysis at 20 mg/kg, ip QD for 4 weeks by histomorphometry (319.80 +/- 106.52 um); type: functional; outline: as §1
[16] = Toxicity in C57BL6/J mouse model of OVX-induced bone loss assessed as effect on bone formation by measuring osteocalcin level at 20 mg/kg, ip QD for 4 weeks (1.62 +/ 0.21 m3/um2/y); type: organism-based; conditions: in vivo, 672 h
[17] = target: Dedicator of cytokinesis protein 5 (Homo sapiens, UniProt Q9H7D0); experiment: Inhibition of C-terminal 6-histidine tagged human DOCK5 (1212 to 1642 residues) expressed in Escherichia coli assessed as reduction in nucleotide exchange efficiency at 20 to 60 uM by N-methylanthraniloyl-GDP fluorescence based nucleotide exchange assay; conditions: dose microM 20-60
Outline: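 Mant-GDP-loaded His-tagged human RAC1 at 2.0 µM with 100 nM DOCK5 (residues 1212-1642) or TRIOGEF1 (R1232-T1550), both E. coli-expressed. Buffer: 50 mM Tris pH 8, 300 mM NaCl, 2 mM MgCl2, 1 mM DTT, 1% DMSO, 25 °C. Reaction started with 100 µM GTP. Fluorescence decay read at ex 360/em 440 nm, kobs by single-exponential fit, compound at 0, 20 or 60 µM, duplicates, as % of activity.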

[18] = Toxicity in C57BL6/J mouse model of OVX-induced bone loss assessed as effect on bone formation by measuring mineralizing mineral apposition rate level in femoral metaphysis at 20 mg/kg, ip QD for 4 weeks by histomorphometry (1.62 +/ 0.21 um/d (lcm)); type: organism-based; conditions: in vivo, 672 h
Mus musculus [19] = experiment: Antiosteoporotic activity in C57BL6/J mouse model of OVX-induced bone loss assessed as trabecular number level in femoral metaphysis at 20 mg/kg, ip QD for 4 weeks by histomorphometry (2.99 +/- 0.80 /mm); type: functional; outline: as §1
Mus musculus [20] = experiment: Antiosteoporotic activity in C57BL6/J mouse model of OVX-induced bone loss assessed as trabecular separation level in femoral metaphysis at 20 mg/kg, ip BID for 4 weeks by histomorphometry (319.80 +/- 106.52 um); type: functional; outline: as §1

Sequence of Dedicator of cytokinesis protein 5 (Q9H7D0 whole entry, the tested form may be a part): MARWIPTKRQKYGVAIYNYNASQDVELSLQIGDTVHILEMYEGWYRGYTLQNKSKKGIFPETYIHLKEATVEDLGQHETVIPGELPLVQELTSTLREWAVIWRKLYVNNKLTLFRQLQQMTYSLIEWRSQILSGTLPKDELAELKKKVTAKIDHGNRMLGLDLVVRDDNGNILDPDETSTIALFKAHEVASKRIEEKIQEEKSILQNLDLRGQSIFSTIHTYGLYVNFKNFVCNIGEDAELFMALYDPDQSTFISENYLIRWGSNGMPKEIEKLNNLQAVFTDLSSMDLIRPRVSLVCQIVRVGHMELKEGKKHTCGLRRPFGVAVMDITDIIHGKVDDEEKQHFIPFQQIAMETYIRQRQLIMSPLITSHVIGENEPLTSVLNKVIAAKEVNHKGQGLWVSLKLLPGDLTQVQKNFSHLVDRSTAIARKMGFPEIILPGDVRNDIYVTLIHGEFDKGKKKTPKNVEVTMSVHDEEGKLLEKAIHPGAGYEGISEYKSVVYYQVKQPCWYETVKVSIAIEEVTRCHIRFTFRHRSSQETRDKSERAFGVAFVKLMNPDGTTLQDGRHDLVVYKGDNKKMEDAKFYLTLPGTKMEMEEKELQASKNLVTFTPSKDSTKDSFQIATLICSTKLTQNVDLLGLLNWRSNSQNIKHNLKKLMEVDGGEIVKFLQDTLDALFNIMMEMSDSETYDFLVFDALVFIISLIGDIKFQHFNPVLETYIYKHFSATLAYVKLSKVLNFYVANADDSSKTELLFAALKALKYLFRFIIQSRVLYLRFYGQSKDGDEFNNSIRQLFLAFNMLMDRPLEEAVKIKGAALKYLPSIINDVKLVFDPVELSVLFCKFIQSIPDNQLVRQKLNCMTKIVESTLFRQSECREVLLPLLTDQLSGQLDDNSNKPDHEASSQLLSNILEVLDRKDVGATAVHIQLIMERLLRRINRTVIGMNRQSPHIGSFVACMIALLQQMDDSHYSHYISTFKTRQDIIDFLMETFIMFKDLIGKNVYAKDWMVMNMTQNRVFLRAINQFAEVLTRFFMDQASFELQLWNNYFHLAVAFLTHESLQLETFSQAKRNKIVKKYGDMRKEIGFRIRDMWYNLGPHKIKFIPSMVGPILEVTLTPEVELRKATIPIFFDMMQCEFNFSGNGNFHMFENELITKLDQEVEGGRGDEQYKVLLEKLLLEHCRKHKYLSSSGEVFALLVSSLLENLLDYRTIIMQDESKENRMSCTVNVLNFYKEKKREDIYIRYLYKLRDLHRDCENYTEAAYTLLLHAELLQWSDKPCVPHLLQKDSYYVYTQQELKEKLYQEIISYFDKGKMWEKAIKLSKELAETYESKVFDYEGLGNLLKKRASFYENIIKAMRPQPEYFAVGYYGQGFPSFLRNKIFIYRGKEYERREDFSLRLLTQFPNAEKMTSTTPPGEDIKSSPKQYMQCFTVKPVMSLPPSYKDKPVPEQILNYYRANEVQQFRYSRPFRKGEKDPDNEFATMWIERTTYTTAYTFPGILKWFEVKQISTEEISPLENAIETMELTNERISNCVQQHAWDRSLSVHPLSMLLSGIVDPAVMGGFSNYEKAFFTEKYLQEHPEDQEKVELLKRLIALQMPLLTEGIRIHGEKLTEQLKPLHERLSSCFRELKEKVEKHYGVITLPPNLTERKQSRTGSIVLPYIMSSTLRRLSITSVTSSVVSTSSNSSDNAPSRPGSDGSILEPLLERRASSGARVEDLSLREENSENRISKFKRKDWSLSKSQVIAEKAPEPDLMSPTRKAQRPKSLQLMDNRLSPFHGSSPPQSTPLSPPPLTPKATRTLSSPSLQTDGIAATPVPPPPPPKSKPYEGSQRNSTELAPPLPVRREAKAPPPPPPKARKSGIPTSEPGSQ

Work on `O=S1(=O)N(c2ccccc2)C[C@H](O)[C@]12CCN(Cc1ccc(Cl)cc1)C2` (racemic) yielded an Activity (Mus musculus [1]) of 193.5 um, an Activity_index (Mus musculus [2]) of 1.88 and an Activity (Mus musculus [3]) of 25.3%. For the same compound, the Activity [4] was 109.97%, the Activity [5] was 157.59 um3/um2/yr and the inhibition (Osteoclast) was “Active”. The Activity [6] was 3.57%, the Activity [7] was 3.63 /millimeter and the Activity_index (Mus musculus [8]) was 0.45. For the same compound, the Activity [9] was 2.96 /millimeter, the Activity [10] was 27.7% and the Activity [11] was “Non-Toxic”. For the same compound, the Activity [12] was “Non-Toxic”, the Activity [13] was “Non-Toxic” and the Activity (Mus musculus [14]) was 112.71%. For the same compound, the Activity (Mus musculus [15]) was 318.42 um, the Activity [16] was 96.8% and the inhibition [17] was 45%. The Activity [18] was 1.82 micrometer/day, the Activity (Mus musculus [19]) was 2.83 /millimeter and the Activity (Mus musculus [20]) was 251.29 um.
